Measured values: article PMC3481545 (Biochemistry, 2012)
Numbering of substitutions follows the chain as printed. In names and notes the source's numbering stands.

B1: ActR-IIB Wild type: human recombinant ActR-IIB receptor extracellular domain (ECD), wild type, expressed in E. coli (protein, UniProt Q13705 19-137, looked up)
extracellular domain: SGRGEAETRECIYYNANWELERTNQSGLERCEGEQDKRLHCYASWRNSSGTIELVKKGCWLDDFNCYDRQECVATEENPQVYFCCCEGNFCNERFTHLPEAGGPEVTYEPPPTAPTLLT
modifications: extracellular domain
B2: S107P: BMPR-II ECD naturally occurring single-amino-acid-substitution mutant S107P (protein)
chain: ASQNQERLCAFKDPYQQDLGIGESRISHENGTILCSKGSTCYGLWEKSKGDINLVKQGCWSHIGDPQECHYEECVVTTTPPPIQNGTYRFCCCSTDLCNVNFTENFPPPDTTPLSPPHSFNRDET
modifications: left off: TRX, N-terminal, cleaved | His6, C-terminal, state not stated
B3: Y40Q: BMPR-II ECD single-amino-acid-substitution mutant Y40Q (protein)
chain: B2 chain with Y15Q, P82S
modifications: left off: TRX, N-terminal, cleaved | His6, C-terminal, state not stated
B4: Y40R: BMPR-II ECD single-amino-acid-substitution mutant Y40R (protein)
chain: B2 chain with Y15R, P82S
modifications: left off: TRX, N-terminal, cleaved | His6, C-terminal, state not stated
B5: G47N: BMPR-II ECD naturally occurring single-amino-acid-substitution mutant G47N (protein)
chain: B2 chain with G22N, P82S
modifications: left off: TRX, N-terminal, cleaved | His6, C-terminal, state not stated
B6: Y40G: BMPR-II ECD single-amino-acid-substitution mutant Y40G (protein)
chain: B2 chain with Y15G, P82S
modifications: left off: TRX, N-terminal, cleaved | His6, C-terminal, state not stated
B7: BMPR-II Wild type: human recombinant BMPR-II receptor extracellular domain (ECD), wild type, expressed in E. coli (protein)
chain: B2 chain with P82S
modifications: left off: TRX, N-terminal, cleaved | His6, C-terminal, state not stated
B8: Y40P: BMPR-II ECD single-amino-acid-substitution mutant Y40P (protein)
chain: B2 chain with Y15P, P82S
modifications: left off: TRX, N-terminal, cleaved | His6, C-terminal, state not stated
B9: BMP-7: Bone Morphogenetic Protein ligand provided by Stryker Biotech; BMPR-II ligand (protein)
chain: STGSKQRSQNRSKTPKNQEALRMANVAENSSSDQRQACKKHELYVSFRDLGWQDWIIAPEGYAAYYCEGECAFPLNSYMNATNHAIVQTLVHFINPETVPKPCCAPTQLNAISVLYFDDSSNVILKKYRNMVVRACGCH

tested on: not listed separately; test: Energy transfer; format: binding; conditions: value in parenthesis
How it was run: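 Human receptor ECDs (wild-type, mutants, chimeras) were made as TRX/His-tag fusions in E. coli BL21(DE3), cut with thrombin, and purified by Ni-NTA, gel filtration and C18. Protein was quantified by A280. bis-ANS was diluted from a 10 mM DMF stock into 50 mM Tris-HCl pH 7.5, 150 mM NaCl. Tryptophan was excited at 295 nm, emission read 310–600 nm at 25°C, and K′ derived from energy transfer to bis-ANS, normalized to wild-type.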

Compared with B1, B2 is lower in “Relative K′ of bis-ANS (energy transfer), normalized to wild-type” value: 1.0 for the first, 0.9 for the second.

First: B3
Second: B4
The “Relative K′ of bis-ANS (energy transfer), normalized to wild-type” value of the first is higher: 1.9 for the first, 0.9 for the second.

Compared with B5, B6 is lower in “Relative K′ of bis-ANS (energy transfer), normalized to wild-type” value: 2.3 for the first, 0.6 for the second.

First: B7
Second: B8
The “Relative K′ of bis-ANS (energy transfer), normalized to wild-type” value of the first is lower: 1.0 for the first, 1.6 for the second.

tested on: not listed separately; test: bis-ANS fluorescence titration of receptor ECDs; format: binding; conditions: value in parenthesis
How it was run: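 Receptor ECDs were expressed in E. coli as TRX/His-tag fusions, thrombin-cleaved, and purified (Ni-NTA, gel filtration, C18), then quantified by A280. bis-ANS was diluted from a 10 mM DMF stock into 50 mM Tris-HCl pH 7.5, 150 mM NaCl and titrated against fixed protein. Peak fluorescence versus dye concentration was fitted to a Hill equation for apparent K′, normalized to wild-type.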

B1 and B2 are the same in “Relative K′ of bis-ANS (Hill Eq.), normalized to wild-type” value: 1.0 for the first, 1.0 for the second.

Going from B3 to B4, the “Relative K′ of bis-ANS (Hill Eq.), normalized to wild-type” value falls from 2.4 to 1.1.

Going from B5 to B6, the “Relative K′ of bis-ANS (Hill Eq.), normalized to wild-type” value falls from 2.9 to 0.3.

Going from B7 to B8, the “Relative K′ of bis-ANS (Hill Eq.), normalized to wild-type” value rises from 1.0 to 1.8.

tested on: BMP-7-stimulated OC promoter activity in fetal rat calvaria (FRC) cells; test: Osteocalcin promoter-Luciferase; format: cell-based; conditions: BMP-7 alone, 6 nM
How it was run: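 Primary fetal rat calvaria cells were grown in αMEM+10% FBS and transfected with an OC promoter-luciferase plasmid via FuGENE 6 in OPTI medium with 8 U hyaluronidase. After 5 h, fresh medium was added overnight. Cells were then treated 24 h with 6 nM BMP-7, alone or with 20-fold molar excess soluble receptor ECD. Luciferase was read in lysates; mean±SEM of three independent measurements.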

With B9 the “Stimulation of OC promoter activity beyond the empty plasmid control” value was 14 fold.
